Experimental data from the EternaBench riboswitch data.

Test system: MS2 coat protein
Test: apparent Kd, MS2 coat protein; higher = weaker binding; RNA-MaP array; FMN 200 µM where present
How it was run: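 The apparent Kd comes from binding curves fitted cluster by cluster, filtered, and summarised as a median. Those curves followed SNAP-549-labelled MS2 coat protein from 0.7 or 1.5 nM, doubling to 3 µM, on Illumina sequencing-chip clusters where stalled E. coli RNA polymerase had transcribed the designs, without and then with constant ligand. The buffer was 100 mM Tris-HCl pH 7.5, 80 mM KCl, 4 mM MgCl2, BSA, DTT, yeast tRNA and Tween-20, and green signal was normalised to red-channel RNA signal and control-cluster median Fmax.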

[1] = designed as: OFF switch for flavin mononucleotide, no ligand
[2] = ligand present: flavin mononucleotide, designed as: OFF switch for flavin mononucleotide
[3] = designed as: ON switch for flavin mononucleotide, no ligand
[4] = ligand present: flavin mononucleotide, designed as: ON switch for flavin mononucleotide

| Sequence | apparent Kd [1] | apparent Kd [2] | apparent Kd [3] | apparent Kd [4] |
| --- | --- | --- | --- | --- |
| CGUGCUAUGUAGAAGGCAGAUCUGAUUCAGAUCUGAGGAUAUACAUGAGGAUCACCCAUGUUAUGCACCAGCACGAGAGUGCAU | 9.83 nM | 40.2 nM | – | – |
| CGUGUUAGAGGAGGAUAUAGCGCAAGAAGGUCGCUAGAAGGCCUUGACAUGAGGAUCACCCAUGUGAUCGGCUCUCUGGGUAAG | 211 nM | 141 nM | – | – |
| CGUUAAUAUCGAGGAUAUGUCUAGACACAUGAGGAUCACCCAUGUAUGUGUAUAGAAGGCGAUAUUAACAGCAUGUUACAUCCC | – | – | 46.6 nM | 18.8 nM |
| CGUUGAUGAGGAUAUCGAUGUUAGUACAUGAGGAUCACCCAUGUUAUCCAAGUGUCGUUUCGAGAAGGUAUUGGAC | 216 nM | 348 nM | – | – |
| CUAAAGCAUGUAGGAUAUGCGUGGCGAAGCUAUGCAGAAGGACAUGAGGAUCACCCAUGUCUUUCCGUCUGCGUACAGACGGAA | 19.1 nM | 52.4 nM | – | – |
| CUAAAUCAUGUAGGAUAUGCAUGGCGAAGCUACGCAGAAGGACAUGAGGAUCACCCAUGUCAGAACGUCUGCGUUCAGACGUUG | 17.7 nM | 58 nM | – | – |
| CUAAAUCAUGUAGGAUAUGCAUGGCGAAGCUACGCAGAAGGACAUGAGGAUCACCCAUGUCAGUACGUCUGCGUACAGACGUUG | 14.3 nM | 19.1 nM | – | – |
| CUAAGGGAUUGCUCGAAGACAUGAGGAUCACCCAUGUAGGCGAGAAGGGCGGCGACUUUAGCGCUGCAGGAUAUCGACUGCAGU | 9 nM | 10.1 nM | – | – |
| CUAGAAAGGACAGGAUAUCGGGAUCGAACACCCGACAUGAGGAUCACCCAUGUCGCAAAUGAUAGCGAGAAGGGUCGGACACAA | – | – | 57 nM | 18.6 nM |
| CUAGCGGAUGUAGGAUAUCGGACUGUUUCAGUCUGAGAAGGACAUGAGGAUCACCCAUGUAUUGCUGCGUGAGUAGCACGCUAG | 19.1 nM | 30.2 nM | – | – |
| CUAUGCGGAAUAGGAUAUUCAUUCAUGAGGAUAGAAGAAGGGUUACAUGAGGAUCACCCAUGUAUACACAUGAGGAUCCCUUAC | 162 nM | 181 nM | – | – |
| CUAUUAUGUGUAGGAUAUGCAUAUUAUUAUUAUGCAGAAGGACAUGAGGAUCACCCAUGUAUAUUAUUAUUAUAUAUUAUAUAU | 10.7 nM | 11.6 nM | – | – |
| CUAUUCCGAGGAUAUACAUGAGGAUCACCCAUGUCGGGCCUCCGCGUUUCGCGCCUCAGUAGAAGGCGGGUUUC | 20.4 nM | 25.9 nM | – | – |
| CUAUUGUGAGGAUAUCAGUAGUAAUACAAUAGUAUUACUACUGAGAAGGCACAUGAGGAUCACCCAUGUUCCUU | 14.1 nM | 32.8 nM | – | – |
| CUCACUCCAAAGAGCGCGUCUGCCUGAGAAGGGUGCUAAUUAAUUACAUGAGGAUCACCCAUGUCACAGGAUAUCAGGGUCGCU | – | – | 622 nM | 230 nM |
| CUCAGACAUGAGGAUCACCCAUGUUAGGAUAUAUAAAAGAGCGGCAGAGCGCUCUUCCAUAGAAGGAGCAGUGU | 27.2 nM | 27.7 nM | – | – |
| CUCAUGAGAGGAUAUACAUGAGGAUCACCCAUGUGGUUAUCUCCUCGGGCUCCAUUACGUAGAAGGCUCAUUUG | 33.9 nM | 90.6 nM | – | – |
| CUCAUGUCAGGAUAUCAGUAGUAAAAAAAUAAAAUUACUACUGAGAAGGGACAUGAGGAUCACCCAUGUCCUGG | 95.8 nM | 17.9 nM | – | – |
| CUCAUGUCAGGAUAUUAAGUCCGUAGCCUAUGGCUGCAACAUGAGAAGGGACAUGAGGAUCACCCAUGUCGGGA | 47.5 nM | 76.8 nM | – | – |
| CUCAUGUGAGGAUAUAGUGCGUCUUCUAUUAUUAUUGAGUACUAGAAGGCACAUGAGGAUCACCCAUGUAGCAC | 53.4 nM | 54.3 nM | – | – |
| CUCAUGUGAGGAUAUGUACAGAAAAAAAUGGGUGAAACUGUACAGAAGGCACAUGAGGAUCACCCAUGUGCCUU | 24.3 nM | 12.2 nM | – | – |

| Sequence | apparent Kd [1] | apparent Kd [2] | apparent Kd [3] | apparent Kd [4] |
| --- | --- | --- | --- | --- |
| CUCCAGCAAGGAUAUACAUGAGGAUCACCCAUGUAAAGACAAGAGUUGGGAGACGCAUGUAGAAGGUGCACAUC | 38.2 nM | 69 nM | – | – |
| CUCCUACAUGAGGAUCACCCAUGUCAGGAUAUCUCAGUGGUACCUAAAUUUACCACCCAGAGAAGGGACGUGCA | 13.3 nM | 17.7 nM | – | – |
| CUCUAGCUCACAGGAUAUGGGUGUCGACGAUGCCCAGAAGGGUGAUUUGGCACAUGAGGAUCACCCAUGUGGGCGCUUGAAUAU | – | – | 44.5 nM | 94.3 nM |
| CUCUCACAUGAGGAUCACCCAUGUCCACCUCCGUGAGGAUAUAGAUAAUAAAUACAUUUACUAGAAGGCGCAUCCC | – | – | 285 nM | 298 nM |
| CUCUUGUAAGGAUAUCUGACAAGUGACGAAAGUCACAGUUCAGAGAAGGUACAUGAGGAUCACCCAUGUAGAAC | 76.7 nM | 64.4 nM | – | – |
| CUCUUGUAAGGAUAUGCUGCUCGUCACGAAAGUGAUGAGUAGCAGAAGGUACAUGAGGAUCACCCAUGUAAAUA | 111 nM | 34.9 nM | – | – |
| CUCUUGUCAGGAUAUUAUGGACGAAGGCAGGGCCGCGUCAGUGAGAAGGGACAUGAGGAUCACCCAUGUAAAAU | 97.8 nM | 74.6 nM | – | – |
| CUGAUGUGAGGAUAUCGGACUACGGCCAGGCCGCUAGCAUACGAGAAGGCACAUGAGGAUCACCCAUGUGAGAA | 13.3 nM | 42.7 nM | – | – |
| CUGAUGUGAGGAUAUCGGGCUACAGGACUGCUGCUAGCAAACGAGAAGGCACAUGAGGAUCACCCAUGUGAGAG | 18.1 nM | 25.4 nM | – | – |
| CUGAUGUUAGGAUAUCAGGUCGCGCACGAAGGCGCGCGGCAUGAGAAGGAACAUGAGGAUCACCCAUGUGACGA | 48.4 nM | 145 nM | – | – |
| CUGCCACAUGAGGAUCACCCAUGUGAGGAUAUGGCCUGUUUGGCGUGUGCUGGCUCUGUCAGAAGGCGCGUGGG | 24.1 nM | 33.9 nM | – | – |
| CUGCGACGGUGCACAAGUGGACGGAGAAGGCAGACAUGAGGAUCACCCAUGUGAGCCUGCUAUUCUGAGGAUAUCCGUUCACAC | 36 nM | 213 nM | – | – |
| CUGCUAGUUGAGAAGGGACAACUUGGUGAUCGGACAUGAGGAUCACCCAUGUCAGGAUAUCAGGGUAGACCCAGCAGGGUGAAA | 6.56 nM | 7.83 nM | – | – |
| CUGCUGGAGCUUUGCUUUAGUCGUACAUGAGGAUCACCCAUGUAGGAUAUGGUAGGCUUUGCUUACCAGAAGGAUAGAGUGGUC | 93.5 nM | 40.6 nM | – | – |
| CUGGGCGGAGGAUAUGCGGGUUGGGCAUAAGUUCGGCUGGGACAUGAGGAUCACCCAUGUAGAAGGUUGUUCGG | 40.3 nM | 40 nM | – | – |
| CUGGUGUGAGGAUAUCAGGACACGCCCGCGGACGUGUCAAAUGAGAAGGCACAUGAGGAUCACCCAUGUGGGAC | 33.4 nM | 166 nM | – | – |
| CUGGUUGUCGAGGAUAUGCACCAGCUCACUGACGCAGAAGGCGACACAUGAGGAUCACCCAUGUCAGUUCGCGU | 16.9 nM | 18.9 nM | – | – |
| CUGUACAUAGGAUAUAGUUGUUUUUACAUGAGGAUCACCCAUGUUACUCCUCUCUCUCUUCUAGAAGGAUGUUUCU | 65.8 nM | 50.1 nM | – | – |
| CUGUGACGGAUCCAGAAUUACAACAUGAGGAUCACCCAUGUACAGGAUAUCGGGUUGAUAGGCGCCGAGAAGGGUAUGAUCACG | 137 nM | 121 nM | – | – |
| CUGUUAUAGGUCCAGAAUUACAACAUGAGGAUCACCCAUGUGCAGGAUAUCGGGUUAAUUUUCGACGAGAAGGGCAUAGUCACG | 33.5 nM | 64.1 nM | – | – |
| CUGUUAUAGGUCCAGUUUUACAACAUGAGGAUCACCCAUGUGCAGGAUAUCGUGUUAAUUUUCAUCGAGAAGGGCAUAGUCACG | 37.6 nM | 105 nM | – | – |
